Measurements pooled from the literature.
Each line is one published result; the experiments were not run side by side.
Target: Proto-oncogene tyrosine-protein kinase ROS (ROS1, Homo sapiens, UniProt P08922)

Compound	effect on	method	tested at	remaining binding
CC1=C(C#N)[C@@H](c2ccc3[nH]nc(C)c3c2)C(C#N)=C(c2ccc(Cl)cc2)N1	cell-free assay	competition with immobilised ligand	1 µM	100%
CCN1CCN(Cc2ccc(C(=O)Nc3ccc(C)c(Oc4ccc5c(c4)CC(=O)N5)c3)cc2C(F)(F)F)CC1	binding	competition with immobilised ligand	1 µM	100%
CN(C)c1ncc(F)c(-c2cnn3ncccc23)n1	binding		1 µM	87%
O=C(c1ccc(Nc2ncc(Cl)c(-c3cc4ccccc4s3)n2)cc1)N1CCC(N2CCCC2)CC1	binding	competition with immobilised ligand	1 µM	31%
N[C@H]1CCN(c2nccc(-c3cnn4ncccc34)n2)C1	binding		1 µM	85%
CNCc1ccccc1-c1csc([C@@H](C)Nc2nc(C)nc3cc(OC)c(OC)cc23)c1	cell-free assay	competition with immobilised ligand	1 µM	84%
C[C@@H](c1ccc(-n2cnc3c(N)ncnc32)cc1)N1CCc2nn(C)c(Cc3ccccc3)c2C1=O	binding	competition with immobilised ligand	0.1 µM	100%
CC(C)(O)c1cncc(-c2nc3ccc(F)cc3n2C2CC2)c1	cell-free assay	competition with immobilised ligand	1 µM	100%
O=C(c1ccc(Nc2ncc(Cl)c(-c3ccc(Cl)s3)n2)cc1)N1CCC(N2CCCC2)CC1	binding	competition with immobilised ligand	1 µM	37%
O=C(Nc1cccnn1)N1CCC(=Cc2cccc(Oc3ccc(C(F)(F)F)cn3)c2)CC1	cell-free assay	competition with immobilised ligand	1 µM	80%
CN(C)c1nccc(-c2cnc3ncccn23)n1	binding		1 µM	71%
c1cncc(-c2cccc(Nc3nccc(NC4CCCCC4)n3)c2)c1	binding	competition with immobilised ligand	10 µM	20%
CN(C)CC#Cc1ccc(OCCCc2sc(N3CCc4cccc(C(=O)Nc5nc6ccccc6s5)c4C3)nc2C(=O)O)c(F)c1	cell-free assay	competition with immobilised ligand	1 µM	93%
O=C(NCC1CCOCC1)c1n[nH]cc1NC(=O)c1c(F)cccc1F	binding	competition with immobilised ligand	1 µM	100%
Nc1ncc2c(n1)-c1c([nH]c3ccc(C#CC4CC4)cc13)CCCC2	binding	competition with immobilised ligand	1 µM	99%
O=C(NCCCN1CCOCC1)c1ccc(Nc2nccc(-c3cc4ccccc4s3)n2)cc1	binding	competition with immobilised ligand	1 µM	53%
C[C@@H]1CCN(c2nccc(-c3cnn4ncccc34)n2)C1	binding		1 µM	99%
CNC(=O)[C@@H]1CC[C@@H](n2c(-c3ccc4cnccc4c3)nc3ccc(C(=O)NCc4cccc(C(N)=O)c4)cc32)C1	binding	competition with immobilised ligand	1 µM	100%
CO[C@@H](C)c1c(Nc2ccc([C@H](N(C)C(=O)C3CCS(=O)(=O)CC3)C(F)(F)F)cc2)cnc2cc(Cl)nn12	cell-free assay	competition with immobilised ligand	1 µM	77%
CC1CCCN1c1nccc(-c2cnn3ncccc23)n1 (stereo not shown)	binding		1 µM	100%
COc1ccc2c(O[C@@H]3C[C@H]4C(=O)N[C@]5(C(=O)O)CC5/C=C\CCCCC[C@H](NC(=O)OC5CCCC5)C(=O)N4C3)cc(-c3csc(NC(=O)C(C)C)n3)nc2c1C (stereo partly shown)	cell-free assay	competition with immobilised ligand	1 µM	100%
CN(c1nccc(-c2cnn3ncccc23)n1)C1CC1	binding		1 µM	100%
